# Measured values taken from ChEMBL document CHEMBL4431355, “Design and synthesis of benzylpiperidine inhibitors targeting the menin-MLL1 interface” (Bioorg Med Chem Lett, 2016).
# Assays:
# [1] = biological target: T1, Menin/Histone-lysine N-methyltransferase MLL (Homo sapiens) (UniProt O00255+Q03164); assay: Inhibition of human recombinant full length menin/MLL1 (unknown origin) interaction using Ac-SRWRFPARPGTGRR-Ahx-Ahx-K-FAM as substrate at 20 uM after 15 mins by fluorescence polarization binding assay; assay type: protein assay
# T1 sequence (O00255 whole entry): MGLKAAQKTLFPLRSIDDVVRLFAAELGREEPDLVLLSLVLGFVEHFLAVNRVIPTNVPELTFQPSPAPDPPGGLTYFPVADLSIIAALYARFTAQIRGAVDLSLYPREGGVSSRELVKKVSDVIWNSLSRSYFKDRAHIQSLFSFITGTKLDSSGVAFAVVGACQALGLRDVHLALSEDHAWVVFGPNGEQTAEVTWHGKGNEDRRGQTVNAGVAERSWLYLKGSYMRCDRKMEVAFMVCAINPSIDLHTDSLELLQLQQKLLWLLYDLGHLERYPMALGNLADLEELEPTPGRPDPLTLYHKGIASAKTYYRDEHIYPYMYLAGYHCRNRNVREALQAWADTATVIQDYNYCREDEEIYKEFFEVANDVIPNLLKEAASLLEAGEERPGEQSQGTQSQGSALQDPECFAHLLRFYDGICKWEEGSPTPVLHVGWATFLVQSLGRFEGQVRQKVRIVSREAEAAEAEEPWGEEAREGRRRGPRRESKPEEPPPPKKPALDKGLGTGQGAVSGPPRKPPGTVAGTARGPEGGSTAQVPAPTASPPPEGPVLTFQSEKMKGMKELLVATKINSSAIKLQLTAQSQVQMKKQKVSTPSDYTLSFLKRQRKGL
# T1 sequence (Q03164 1-2718 partner limits assumed): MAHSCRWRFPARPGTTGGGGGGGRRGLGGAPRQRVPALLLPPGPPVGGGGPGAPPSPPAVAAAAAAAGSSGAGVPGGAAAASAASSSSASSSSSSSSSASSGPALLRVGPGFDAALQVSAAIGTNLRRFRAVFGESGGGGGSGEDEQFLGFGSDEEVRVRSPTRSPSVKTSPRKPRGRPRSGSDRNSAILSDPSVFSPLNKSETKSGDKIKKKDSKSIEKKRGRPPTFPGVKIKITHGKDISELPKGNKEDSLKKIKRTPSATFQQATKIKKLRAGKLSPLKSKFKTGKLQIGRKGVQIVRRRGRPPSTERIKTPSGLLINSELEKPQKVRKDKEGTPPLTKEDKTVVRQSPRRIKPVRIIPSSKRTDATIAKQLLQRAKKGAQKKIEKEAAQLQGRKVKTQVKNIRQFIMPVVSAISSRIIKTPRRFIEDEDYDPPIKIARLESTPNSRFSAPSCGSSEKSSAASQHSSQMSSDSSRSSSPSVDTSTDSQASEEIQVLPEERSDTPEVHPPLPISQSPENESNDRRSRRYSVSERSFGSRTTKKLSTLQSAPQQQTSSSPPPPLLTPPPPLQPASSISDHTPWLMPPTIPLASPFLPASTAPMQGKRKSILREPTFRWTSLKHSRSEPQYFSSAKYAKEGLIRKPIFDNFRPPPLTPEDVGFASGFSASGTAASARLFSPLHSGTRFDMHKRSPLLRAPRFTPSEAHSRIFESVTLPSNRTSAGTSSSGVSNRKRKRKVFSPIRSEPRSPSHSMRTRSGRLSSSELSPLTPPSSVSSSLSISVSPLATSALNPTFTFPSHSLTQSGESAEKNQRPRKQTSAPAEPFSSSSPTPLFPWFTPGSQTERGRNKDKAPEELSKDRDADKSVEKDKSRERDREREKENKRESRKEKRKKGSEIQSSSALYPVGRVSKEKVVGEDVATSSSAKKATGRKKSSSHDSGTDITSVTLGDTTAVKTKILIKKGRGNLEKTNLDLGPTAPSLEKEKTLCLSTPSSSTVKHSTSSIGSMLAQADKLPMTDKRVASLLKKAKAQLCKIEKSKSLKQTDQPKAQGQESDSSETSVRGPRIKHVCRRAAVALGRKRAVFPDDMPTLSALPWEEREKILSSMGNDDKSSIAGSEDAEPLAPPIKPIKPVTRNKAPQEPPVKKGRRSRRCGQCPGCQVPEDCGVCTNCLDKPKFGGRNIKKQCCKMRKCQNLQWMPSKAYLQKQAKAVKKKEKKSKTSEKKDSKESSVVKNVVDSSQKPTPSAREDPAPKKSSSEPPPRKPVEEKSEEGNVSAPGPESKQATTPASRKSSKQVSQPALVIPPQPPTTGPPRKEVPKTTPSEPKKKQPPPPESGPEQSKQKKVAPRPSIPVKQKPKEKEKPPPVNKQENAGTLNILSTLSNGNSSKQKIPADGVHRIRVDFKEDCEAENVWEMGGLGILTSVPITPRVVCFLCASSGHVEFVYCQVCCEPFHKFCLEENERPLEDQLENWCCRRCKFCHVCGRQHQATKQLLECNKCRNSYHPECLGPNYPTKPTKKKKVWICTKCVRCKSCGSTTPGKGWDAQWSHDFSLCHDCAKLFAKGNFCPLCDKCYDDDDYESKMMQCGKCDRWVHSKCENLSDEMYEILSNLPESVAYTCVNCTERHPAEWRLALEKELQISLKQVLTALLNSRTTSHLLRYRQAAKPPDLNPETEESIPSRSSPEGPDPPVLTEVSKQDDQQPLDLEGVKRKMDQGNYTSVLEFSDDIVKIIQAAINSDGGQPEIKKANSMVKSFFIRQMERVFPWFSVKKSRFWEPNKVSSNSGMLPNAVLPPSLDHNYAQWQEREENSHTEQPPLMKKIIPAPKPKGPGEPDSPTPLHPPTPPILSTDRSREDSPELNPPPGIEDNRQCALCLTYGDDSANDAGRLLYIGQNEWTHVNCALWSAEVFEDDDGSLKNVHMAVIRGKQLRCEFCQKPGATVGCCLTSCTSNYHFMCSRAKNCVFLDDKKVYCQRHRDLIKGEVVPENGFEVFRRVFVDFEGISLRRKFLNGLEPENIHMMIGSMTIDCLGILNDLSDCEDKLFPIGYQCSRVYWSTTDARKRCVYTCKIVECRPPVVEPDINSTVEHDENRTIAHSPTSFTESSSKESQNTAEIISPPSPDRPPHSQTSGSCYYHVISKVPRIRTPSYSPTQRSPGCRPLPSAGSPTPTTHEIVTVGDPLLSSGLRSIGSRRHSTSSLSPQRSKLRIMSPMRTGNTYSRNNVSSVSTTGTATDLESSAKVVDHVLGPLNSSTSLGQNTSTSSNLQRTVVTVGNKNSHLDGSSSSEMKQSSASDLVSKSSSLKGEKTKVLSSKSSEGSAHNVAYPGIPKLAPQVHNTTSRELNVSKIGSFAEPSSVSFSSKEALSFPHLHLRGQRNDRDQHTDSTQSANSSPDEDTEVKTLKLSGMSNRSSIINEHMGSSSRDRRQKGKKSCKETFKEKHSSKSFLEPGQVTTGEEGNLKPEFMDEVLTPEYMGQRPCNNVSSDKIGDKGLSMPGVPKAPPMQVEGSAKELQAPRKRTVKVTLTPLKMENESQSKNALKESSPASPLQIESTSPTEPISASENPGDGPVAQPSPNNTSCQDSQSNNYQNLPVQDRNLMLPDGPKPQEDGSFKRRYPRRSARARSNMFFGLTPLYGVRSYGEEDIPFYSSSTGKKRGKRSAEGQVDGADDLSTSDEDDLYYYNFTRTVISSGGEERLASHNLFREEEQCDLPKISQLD
# T1 sequence (Q03164 2719-3969 partner limits assumed): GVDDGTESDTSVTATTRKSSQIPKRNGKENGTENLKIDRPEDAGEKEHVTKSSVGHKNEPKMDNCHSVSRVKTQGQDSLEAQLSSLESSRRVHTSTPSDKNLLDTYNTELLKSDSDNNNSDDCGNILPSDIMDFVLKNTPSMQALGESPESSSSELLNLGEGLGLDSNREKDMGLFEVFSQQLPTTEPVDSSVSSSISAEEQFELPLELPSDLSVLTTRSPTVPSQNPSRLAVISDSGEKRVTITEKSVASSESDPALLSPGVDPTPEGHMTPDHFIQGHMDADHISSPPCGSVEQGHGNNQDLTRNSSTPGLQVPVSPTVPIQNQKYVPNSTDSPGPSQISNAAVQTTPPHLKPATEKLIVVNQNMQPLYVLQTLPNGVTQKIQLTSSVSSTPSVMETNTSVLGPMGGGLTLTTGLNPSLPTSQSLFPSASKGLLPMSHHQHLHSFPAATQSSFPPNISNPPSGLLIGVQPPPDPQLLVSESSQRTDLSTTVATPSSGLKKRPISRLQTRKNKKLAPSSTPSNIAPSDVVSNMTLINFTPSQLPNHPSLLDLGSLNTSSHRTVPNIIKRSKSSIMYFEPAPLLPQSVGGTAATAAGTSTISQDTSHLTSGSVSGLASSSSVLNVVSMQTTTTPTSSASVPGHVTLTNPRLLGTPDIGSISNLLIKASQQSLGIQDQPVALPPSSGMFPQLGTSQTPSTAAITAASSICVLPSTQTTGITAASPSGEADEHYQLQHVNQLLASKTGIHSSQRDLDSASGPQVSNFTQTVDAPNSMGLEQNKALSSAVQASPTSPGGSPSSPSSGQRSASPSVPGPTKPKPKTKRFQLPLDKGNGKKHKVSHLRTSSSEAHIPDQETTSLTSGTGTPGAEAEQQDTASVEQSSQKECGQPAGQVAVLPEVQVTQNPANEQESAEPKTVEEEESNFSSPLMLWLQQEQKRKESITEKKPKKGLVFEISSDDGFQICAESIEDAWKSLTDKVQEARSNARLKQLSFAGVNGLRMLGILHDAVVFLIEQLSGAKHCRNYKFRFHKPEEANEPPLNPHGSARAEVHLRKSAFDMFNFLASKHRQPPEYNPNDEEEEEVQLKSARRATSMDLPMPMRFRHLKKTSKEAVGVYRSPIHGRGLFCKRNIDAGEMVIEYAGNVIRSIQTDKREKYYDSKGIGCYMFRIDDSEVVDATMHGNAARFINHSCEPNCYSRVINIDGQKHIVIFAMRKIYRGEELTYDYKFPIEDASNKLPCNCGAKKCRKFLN
# K562 = assay: Antiproliferative activity against human K562 cells after 7 days by MTS assay; assay type: functional, cell-based; settings: K562, 168 h
# How it was run: (§1)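 Cells exposed to compounds for 7 days in a proliferation assay. IC50 is given as mean ± SD of triplicate determinations. K562 cells were tested up to 20 μM.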
# MV4-11 = assay: Antiproliferative activity against human MV4-11 cells expressing MLL-AF4 after 7 days by MTS assay; assay type: functional, cell-based; settings: for IC50: MV4-11, 168 h; how it was run: as §1
# [2] = biological target: Menin/Histone-lysine N-methyltransferase MLL (Homo sapiens, UniProt O00255); assay: Inhibition of human recombinant full length menin/MLL1 (unknown origin) interaction using Ac-SRWRFPARPGTGRR-Ahx-Ahx-K-FAM as substrate after 15 mins by fluorescence polarization binding assay; assay type: protein assay
# Menin/Histone-lysine N-methyltransferase MLL, sequence (O00255 whole entry): as the sequence (O00255 whole entry) above
# Menin/Histone-lysine N-methyltransferase MLL, sequence (Q03164 1-2718 partner limits assumed): as the sequence (Q03164 1-2718 partner limits assumed) above
# Menin/Histone-lysine N-methyltransferase MLL, sequence (Q03164 2719-3969 partner limits assumed): as the sequence (Q03164 2719-3969 partner limits assumed) above
# [3] = biological target: T1, Menin/Histone-lysine N-methyltransferase MLL (Homo sapiens); assay: Inhibition of menin/MLL1 interaction in human MV4-11 cells assessed as reduction in HOXA9 mRNA level after 6 days by qRT-PCR analysis; assay type: cell-based
# How it was run: (§2)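 MV-4-11 cells incubated with compound for 6 days. HOXA9 expression measured by quantitative real-time PCR, normalized to β-actin and expressed relative to DMSO-treated cells. Triplicate means ± SD; experiment repeated 3 times.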
# [4] = biological target: T1, Menin/Histone-lysine N-methyltransferase MLL (Homo sapiens); assay: Inhibition of menin/MLL1 interaction in human MV4-11 cells assessed as reduction in HOXA9 mRNA level at 10 uM after 6 days by qRT-PCR analysis relative to control; assay type: cell-based; how it was run: as §2
SMILES,IC50 (K562) [nM],IC50 (MV4-11) [nM],IC50 [2] [nM],further results
O=[N+]([O-])c1cccc(CN2CCC(Nc3ncnc4sc(CC(F)(F)F)cc34)CC2)c1,–,–,–,inhibition [1]: 43%
FC(F)(F)Cc1cc2c(NC3CCN(Cc4ccccc4)CC3)ncnc2s1,> 20000,1020,470,Activity (MV4-11): Dose-dependent effect
CCCN1CCC(Nc2ncnc3sc(CC(F)(F)F)cc23)CC1,–,–,5670,–
FC(F)(F)Cc1cc2c(NC3CCN(Cc4ccncc4)CC3)ncnc2s1,–,–,2700,–
FC(F)(F)Cc1cc2c(NC3CCN(Cc4ccc(C(F)(F)F)cc4)CC3)ncnc2s1,–,–,–,inhibition [1]: -2.5%
COc1ccc(CN2CCC(Nc3ncnc4sc(CC(F)(F)F)cc34)CC2)cc1,> 20000,2420,640,–
FC(F)(F)Cc1cc2c(NC3CCN(Cc4ccco4)CC3)ncnc2s1,–,–,4690,–
CNCCCOc1cccc(CN2CCC(Nc3ncnc4sc(CC(F)(F)F)cc34)CC2)c1,9510,1650,1120,–
FC(F)(F)Cc1cc2c(NC3CCN(CC4CC4)CC3)ncnc2s1,> 20000,6490,770,–
FC(F)(F)Cc1cc2c(NC3CCN(Cc4cccc5ccccc45)CC3)ncnc2s1,–,–,–,inhibition [1]: 2.4%
NCCCOc1cccc(CN2CCC(Nc3ncnc4sc(CC(F)(F)F)cc34)CC2)c1,> 20000,390,670,Activity (MV4-11): Dose-dependent effect; inhibition [3]: Dose-dependent effect
C#CCN1CCC(Nc2ncnc3sc(CC(F)(F)F)cc23)CC1,–,–,–,inhibition [1]: 31.3%
CN(C)CCOc1cccc(CN2CCC(Nc3ncnc4sc(CC(F)(F)F)cc34)CC2)c1,> 20000,3490,780,–
N#Cc1ccc(NCCCN2CCN(c3ncnc4sc(CC(F)(F)F)cc34)CC2)cc1,> 20000,2690,1540,–
CC1(C)CN=C(N2CCN(c3ncnc4sc(CC(F)(F)F)cc34)CC2)S1,> 20000,640,–,–
FC(F)(F)Cc1cc2c(NCC3CCN(Cc4ccc(C(F)(F)F)cc4)CC3)ncnc2s1,–,–,–,inhibition [1]: 18.5%
N#Cc1ccc(NCCN2CCN(c3ncnc4sc(CC(F)(F)F)cc34)CC2)cc1,–,–,> 20000,–
Nc1cccc(CN2CCC(Nc3ncnc4sc(CC(F)(F)F)cc34)CC2)c1,–,–,1260,–
N#Cc1ccc(OCCN2CCN(c3ncnc4sc(CC(F)(F)F)cc34)CC2)cc1,–,–,> 20000,–

SMILES,IC50 (K562) [nM],IC50 (MV4-11) [nM],IC50 [2] [nM],further results
FC(F)(F)Cc1cc2c(NC3CCN(CCc4ccccc4)CC3)ncnc2s1,–,–,1800,–
Fc1ccc(CN2CCC(CNc3ncnc4sc(CC(F)(F)F)cc34)CC2)cc1,> 20000,2980,1170,–
N#Cc1ccc(OCCCN2CCN(c3ncnc4sc(CC(F)(F)F)cc34)CC2)cc1,9120,1020,430,Activity (MV4-11): Dose-dependent effect
CN1CCC(Oc2cccc(CN3CCC(Nc4ncnc5sc(CC(F)(F)F)cc45)CC3)c2)CC1,–,–,2350,–
Cc1cccc(CN2CCC(CNc3ncnc4sc(CC(F)(F)F)cc34)CC2)c1,–,–,3800,–
FC(F)(F)Cc1cc2c(NC3CCN(Cc4ccsc4)CC3)ncnc2s1,> 20000,790,220,Activity (MV4-11): Dose-dependent effect; inhibition [4]: 70%; inhibition [3]: Dose-dependent effect
FC(F)(F)Cc1cc2c(NC3CCN(Cc4cccc(OC5CCNCC5)c4)CC3)ncnc2s1,–,–,13400,–
FC(F)(F)Cc1cc2c(NC3CCN(Cc4ccc5ccccc5c4)CC3)ncnc2s1,–,–,–,inhibition [1]: 15.6%
N#Cc1ccc(CN2CCC(CNc3ncnc4sc(CC(F)(F)F)cc34)CC2)cc1,–,–,–,inhibition [1]: 33.4%
N#Cc1ccc(CN2CCC(Nc3ncnc4sc(CC(F)(F)F)cc34)CC2)cc1,–,–,–,inhibition [1]: 25%
FC(F)(F)Cc1cc2c(Nc3ccc(Cc4ccccc4)cc3)ncnc2s1,–,–,–,inhibition [1]: 2%
COc1ccc(CN2CCC(CNc3ncnc4sc(CC(F)(F)F)cc34)CC2)cc1,> 20000,1280,1070,–
Fc1ccc(CN2CCC(Nc3ncnc4sc(CC(F)(F)F)cc34)CC2)cc1,> 20000,6320,2000,–
FC(F)(F)Cc1cc2c(NCC3CCN(Cc4ccccc4)CC3)ncnc2s1,> 20000,2330,2240,–
NCCOc1cccc(CN2CCC(Nc3ncnc4sc(CC(F)(F)F)cc34)CC2)c1,> 20000,4150,1220,–
FC(F)(F)Cc1cc2c(NC3CCNCC3)ncnc2s1,–,–,32800,–
CN(C)CCCOc1cccc(CN2CCC(Nc3ncnc4sc(CC(F)(F)F)cc34)CC2)c1,–,–,7350,–
FC(F)(F)Cc1cc2c(NC3CCN(Cc4ccc(-c5ccccc5)cc4)CC3)ncnc2s1,–,–,–,inhibition [1]: 4.6%
